# Test results taken from PMC7385434 (Science Advances, 2020).
# Assays:
# tumor growth = conditions: sunitinib at a dose of 8.75 mg/kg; cited from earlier work
# MDA-MB-231 tumor = assay: In vivo and ex vivo fluorescence imaging of tumor accumulation and retention; design: species or system mouse; conditions: 200 μM, n = 3
# Outline: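 MDA-MB-231-bearing BALB/c nude mice received test nanoparticles (200 μl, 200 μM) i.v.; peptide-only NPs and PBS served as controls. Whole-body fluorescence (ex 500 nm, em 520 nm) was imaged at 4, 12, 24, 48 and 72 h. At 72 h, heart, liver, spleen, lung, kidney and tumor were excised for ex vivo fluorescence imaging. Groups had three to four mice.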
# MCF-7 cells = assay: CCK-8 cytotoxicity assay, MCF-7 cells; type: cell-based, human; conditions: CCK-8, 24 hours, 10-80 μM, n = 4
# [1] = Safety for blood circulation: platelet activity, thrombin, platelet numbers; type: in vivo, mouse; conditions: tumor-bearing mice, i.v. 200 μl, 200 μM, up to 5 days
# Outline: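 Tumor-bearing mice received test nanoparticles (200 μl, 200 μM) i.v. Blood was drawn into 3.8% sodium citrate at 0, 1, 4, 24 and 120 h. Platelet-rich plasma was obtained by mixing blood with an equal volume of 2% paraformaldehyde in PBS for 30 min, then centrifuging at 1000 rpm for 10 min. P-selectin was measured by flow cytometry after 30 min with FITC anti-P-selectin mAb. Thrombin was measured by ELISA; platelet counts by flow cytometry.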
# [2] = Particle size and morphology by TEM and DLS; type: physicochemical
# Outline: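 Nanoparticles were formed by quick injection of a 4.0 mM DMSO peptide stock into water (0.5:99.5 v/v), giving 20 μM. They were incubated with CD105 (0.25 μg/ml) for 0, 4 and 8 h, with BSA or no protein as controls. TEM: drops sat on copper mesh 15 min, were blotted, stained 15 min with uranyl acetate, water-washed, air-dried and imaged at 200 kV. DLS was run at 0 and 8 h.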
# HUVECs = assay: CCK-8 cytotoxicity assay, HUVECs; type: cell-based, human; conditions: CCK-8, 24 hours, 10-80 μM, n = 4
# [3] = Safety: body weight and H&E of normal tissues during therapy; type: in vivo, mouse
# Outline: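 MDA-MB-231-bearing mice were randomized into three groups of three to four. They received test nanoparticles i.v. (200 μl, 200 μM; 2.4 mg/kg) every other day, with peptide-only NPs and PBS as controls. Body weight and tumor volume were recorded every other day. Normal tissues were fixed overnight in 4% paraformaldehyde/PBS, paraffin-embedded, sectioned, H&E-stained and examined by light microscopy.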
# [4] = tested on: MDA-MB-231 xenografted tumor; assay: Blood oxygen saturation; type: in vivo, mouse; conditions: 4 hours after i.v. injection, 200 μl, 200 μM; n = 30 slices
# Outline: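 MDA-MB-231 tumor-bearing BALB/c mice were anesthetized with isoflurane in a glass box. Test nanoparticles (200 μl, 200 μM) were given i.v.; peptide-only NPs and PBS (200 μl) served as controls. Multispectral optoacoustic tomography read Hb at 715 nm and HbO2 at 850 nm before and 4 h after injection. 3D maps were built from 30 2D slices at 0.1 mm steps. Data are means ± SD; unpaired two-tailed t test.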
# [5] = in vivo fluorescence at 4, 12, 24, 48, 72 hours after i.v. 200 μl
molecule,measurement,setting,value
CCN(CC)CCNC(=O)c1c(C)[nH]c(/C=C2\C(=O)Nc3ccc(F)cc32)c1C [sunitinib],tumor growth inhibition,tumor growth,32%
BP-AHKHVHHVPVRL [BA NPs],tumor fluorescence at 72 hours,MDA-MB-231 tumor; in vivo fluorescence after i.v. 200 μl,almost disappeared
BP-FFVLK-AHKHVHHVPVRL [pNPs],concentration showing good biocompatibility (cell viability),MCF-7 cells,below 50 μM
same,change in plasma thrombin generation,[1]; ELISA,did not induce obvious changes
same,change in circulating platelet numbers,[1]; flow cytometry,did not induce obvious changes
same,change in platelet activity (P-selectin-positive platelets),[1]; flow cytometry,did not induce obvious changes
same,persistence of fluorescence in tumor,MDA-MB-231 tumor; [5],72 h
same,time up to which artificial clots continuously accumulated in tumor,MDA-MB-231 tumor; [5],24 h
same,size during incubation with CD105 (TEM),"[2]; 20 μM with CD105 0.25 μg/ml in water, pNPs at start, apNFs at 4 hours",30.6 ± 7.1 nm
same,size by DLS before incubation with CD105,"[2]; 20 μM, 0 hours, multidisperse after CD105 incubation 8 hours",31.6 nm
same,diameter (TEM and DLS),"[2]; 20 μM, H2O:DMSO = 99.5:0.5 v/v, freshly prepared",23.1 ± 5.8 nm
same,stability of nanoparticles in water,"[2]; 20 μM, water with 0.5% DMSO, without CD105, 0 and 8 h, CD, FT-IR, TEM",stable
same,diameter after incubation with BSA in place of CD105,"[2]; bovine serum albumin replacing CD105, remained particulate",29.5 ± 5.3 nm
same,concentration showing good biocompatibility (cell viability),HUVECs,below 50 μM
same,acute systemic toxicity by body weight,"[3]; i.v. 200 μM, 200 μl every other day, body weight every other day",did not induce acute systematic toxicity
same,"cell necrosis in other (non-tumor) tissues, H&E",[3]; tissues harvested 15 d after treatment,not observed
same,decrease in sO2 in tumors compared with before injection,[4],33.8%
